Measured values from different studies.
Each line is one published result; the experiments were not run side by side.
Target: Inhibitor of nuclear factor kappa-B kinase subunit beta (IKBKB, Homo sapiens, UniProt O14920)
Residues used in one study (O14920 1-756): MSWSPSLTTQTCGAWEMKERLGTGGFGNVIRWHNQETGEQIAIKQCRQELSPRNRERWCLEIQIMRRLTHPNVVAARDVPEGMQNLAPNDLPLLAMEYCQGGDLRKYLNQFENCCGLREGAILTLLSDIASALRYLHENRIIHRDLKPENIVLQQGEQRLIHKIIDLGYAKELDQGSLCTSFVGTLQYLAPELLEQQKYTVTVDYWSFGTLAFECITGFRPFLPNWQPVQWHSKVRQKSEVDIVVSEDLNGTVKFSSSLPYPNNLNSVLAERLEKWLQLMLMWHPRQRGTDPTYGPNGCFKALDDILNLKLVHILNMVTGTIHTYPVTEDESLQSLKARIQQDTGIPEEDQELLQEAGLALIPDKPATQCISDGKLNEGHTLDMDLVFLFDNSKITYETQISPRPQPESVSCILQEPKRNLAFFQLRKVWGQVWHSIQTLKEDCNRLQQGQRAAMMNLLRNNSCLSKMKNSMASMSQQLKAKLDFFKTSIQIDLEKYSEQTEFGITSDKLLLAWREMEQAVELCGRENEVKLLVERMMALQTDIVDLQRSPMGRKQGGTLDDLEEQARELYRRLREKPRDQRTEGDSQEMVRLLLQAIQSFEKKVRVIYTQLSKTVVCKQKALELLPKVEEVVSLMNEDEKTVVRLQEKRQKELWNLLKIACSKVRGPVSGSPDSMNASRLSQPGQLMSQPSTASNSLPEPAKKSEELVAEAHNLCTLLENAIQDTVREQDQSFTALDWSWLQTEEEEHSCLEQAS

SMILES	test	conditions	endpoint	value
Nc1ncc(-c2nc(N3CCOCC3)nc(N3CCOCC3)n2)c(C(F)F)n1	binding, competition with immobilised ligand	10 µM	remaining binding	77%
O=c1[nH]c2ccccc2n1C1CCN(Cc2ccc(-c3[nH]c4cc5ncnc5cc4nc3-c3ccccc3)cc2)CC1	enzyme activity	0.5 µM	remaining activity	101%
C#Cc1n[nH]c2c(-c3cn([C@@H](C)c4ccccn4)c(=O)[nH]c3=O)cc(F)cc12	enzyme activity, inhibitor	0.1 µM	inhibition	0.8%
COc1ncccc1-c1cnn2ccc(N3CCN(C(=O)OC(C)C)CC3)nc12	binding, competition with immobilised ligand	1 µM	remaining binding	61%
Cn1cncc1[C@](O)(COc1ccc(C#N)cc1-c1ccc(OC(F)(F)F)cc1)c1ccc(C#N)cc1	cell-free assay, competition with immobilised ligand	1 µM	remaining binding	87%
CC(C)(C)c1cc(C=C(C#N)C#N)cc(Br)c1O	enzyme activity, inhibitor	0.5 µM	remaining activity	95.7%
C#Cc1n[nH]c2c(-c3cn([C@@H](C)c4ccccc4)c(=O)[nH]c3=O)cc(F)cc12	enzyme activity, inhibitor	0.1 µM	inhibition	-2.2%
Cc1nn(C)cc1-c1nc2c(N3CCN(Cc4ccc(Cl)cc4)CC3)c(Cl)cnc2[nH]1	binding, competition with immobilised ligand	1 µM	remaining binding	100%
N#CC1(c2ccccn2)CCN(Cc2cc(C(=O)O)c(=O)n3ccccc23)CC1	cell-free assay, competition with immobilised ligand	1 µM	remaining binding	100%
Cn1cc(-c2cc(F)cc(N3CCn4c(cc5c4CCCC5)C3=O)c2CO)cc(Nc2ccc(N3CCN(C4COC4)CC3)cn2)c1=O	enzyme activity, inhibitor	0.1 µM	inhibition	5%
